“And” between values parts separate entries of the source, which are not always exact repeats. Identical values can stand only once. Like-named read-outs stand apart in the source and are kept apart here. Marks after values point to notes of the source that are not given here.
Legend:
[1] = ARIADME phase I pharmacokinetics/bioavailability study; format: in vivo, human; conditions: for Cmax: healthy male subjects; for CL renal: plasma and urine, CLR; for half-life: t½; for AUC(0-inf): AUC0–inf; for AUC(0-t): AUC0–tlast; for tmax: median (range)
In short: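 Six healthy fasted men took one oral 300 mg tablet, then a 100 µg IV 14C-microtracer as a 15-min infusion ending 3 h post-dose. Six others took an oral 14C-dose of 300 mg in aqueous propylene glycol solution (≤ 6.3 MBq). Oral plasma levels were measured by validated HPLC-MS, and IV levels by LC fractionation with accelerator MS. Values are geometric mean (CV%).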

[2] = format: in vivo, human; conditions: for RLIN, linearity factor (ratio of multiple-dose AUC0–12 to single-dose AUC): 600 mg BID with food; for RAAUC, accumulation ratio based on AUC0–12 / RACmax, accumulation ratio based on Cmax: multiple (day 7) vs single (day 1) dosing, 600 mg BID; for trough concentrations reached steady-state levels after: BID treatment 600 mg
In short: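 Fifteen healthy men took 600 mg (two 300 mg tablets) 30 min after starting a standardized meal on day 1, then twice daily on days 4–7. Plasma was sampled to 72 h after the single dose, at trough on days 4–6, and to 12 h on day 7. Samples underwent solid-phase extraction and LC-MS/MS. Accumulation ratios compared multiple- with single-dose AUC0–12 and Cmax. RLIN was multiple-dose AUC0–12 over single-dose AUC0–inf.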

plasma proteins [3] = format: in vitro ADME, human; conditions: ex vivo samples after single oral administration of darolutamide 600 mg
In short: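 Unbound fractions of the parent, both diastereomers and keto metabolite were measured by equilibrium dialysis. Plasma came from healthy male subjects and from non-cancer patients with moderate hepatic or severe renal impairment, after a single oral 600 mg dose taken with food.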

[4] = format: in vivo, human; conditions: for Cmax increase vs healthy subjects / exposure (AUC0–48) increase vs healthy subjects: single 600 mg with food
In short: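 Open-label, parallel-group, multicenter trial in men aged 45–79. Groups were Child–Pugh B cirrhosis, severe renal impairment (eGFR 15–29 mL/min/1.73 m2, MDRD equation), and age- and weight-matched healthy controls. Each took two 300 mg tablets 30 min after starting a standardized breakfast. Plasma was sampled pre-dose to 48 h and assayed by validated LC-MS/MS. Parameters used total and unbound concentrations.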

[5] = nonmetastatic CRPC, cited from earlier work
[6] = Solubility in fed vs fasted state simulated intestinal fluid; format: physicochemical; conditions: in vitro data (data on file)
[7] = test system: patients with nonmetastatic castration-resistant prostate cancer (CRPC); conditions: 600 mg BID, cited from earlier work
plasma proteins [8] = assay: In vitro plasma protein binding; format: in vitro ADME; conditions: human plasma (data on file)
[9] = cited from earlier work
[10] = Day 1 (single dose) 600 mg oral with food, median (range)
[11] = Day 7 (multiple doses) 600 mg BID oral with food, median (range)
[12] = male, human, plasma, po, 600 mg
[13] = moderate hepatic impairment (Child–Pugh class B)
[14] = 100 µg IV 14C-microtracer, 15-min infusion, geometric mean (CV%)
[15] = male, human, plasma, iv, 100 µg
[16] = male, human, plasma, po, 300 mg, single 300 mg oral 14C-solution, fasted, geometric mean (CV%)
[17] = male, human, plasma, po, 300 mg, single 300 mg oral tablet, fasted, geometric mean (CV%)

C[C@@H](Cn1ccc(-c2ccc(C#N)c(Cl)c2)n1)NC(=O)c1cc([C@@H](C)O)[nH]n1 [(S,R)-darolutamide]
clearance, (S,R)-darolutamide higher vs (S,S)-darolutamide ([1]; after the IV dose): 2.9 fold
RLIN, linearity factor (ratio of multiple-dose AUC0–12 to single-dose AUC) [2]: 0.9
Terminal t½ ([2]; Day 1 (single dose) 600 mg oral with food, geometric mean/geometric CV% (range)): 14.5 h
tmax [2, 10]: 3.97 (1.02–6.02) h
tmax [2, 11]: 3.00 (0.967–4.00) h
RAAUC, accumulation ratio based on AUC0–12 [2]: 1.2
RACmax, accumulation ratio based on Cmax [2]: 1.2

C[C@H](O)c1cc(C(=O)N[C@@H](C)Cn2ccc(-c3ccc(C#N)c(Cl)c3)n2)n[nH]1 [(S,S)-darolutamide]
RLIN, linearity factor (ratio of multiple-dose AUC0–12 to single-dose AUC) [2]: 1.1
tmax [2, 10]: 5.98 (2.50–8.00) h
tmax [2, 11]: 3.98 (0.00–6.02) h
RAAUC, accumulation ratio based on AUC0–12 [2]: 2.3
RACmax, accumulation ratio based on Cmax [2]: 2.0

CC(O)c1cc(C(=O)N[C@@H](C)Cn2ccc(-c3ccc(C#N)c(Cl)c3)n2)[nH]n1 (stereo partly shown) [Darolutamide]
mean free (unbound) fraction in plasma (plasma proteins [3]): 7.8%
tmax ([4]; Moderate hepatic impairment, single oral 600 mg with food, median (range)): 4.00 (4.00–8.00) h
tmax ([4]; Severe renal impairment, single oral 600 mg with food, median (range)): 4.00 (3.00–12.0) h
tmax [4, 12]: 4 h
terminal t½ compared with healthy subjects ([4]; moderate hepatic impairment): did not change
Cmax increase vs healthy subjects [4, 13]: 1.5 fold
exposure (AUC0–48) increase vs healthy subjects [4, 13]: 1.9 fold
terminal t½ vs healthy subjects ([4]; severe renal impairment): prolonged
Cmax increase vs healthy subjects ([4]; severe renal impairment): 1.6 fold
exposure (AUC0–48) increase vs healthy subjects ([4]; severe renal impairment): 2.5 fold
AUC0–inf [1, 14]: 13,645 (39.5)^a h⋅pg eq/mL
fraction absorbed based on amount of total 14C-radioactivity excreted in urine ([1]; 300 mg oral solution): 127%
fraction absorbed based on plasma AUC of total 14C-radioactivity ([1]; 300 mg oral solution): 109%
Cmax [1, 14]: 4127 (27.4)^a pg eq/mL
CL renal ([1]; male, human, po, 300 mg, single 300 mg oral 14C-solution, fasted, geometric mean (CV%)): 7.73 mL/min
CL renal ([1]; male, human, po, 300 mg, single 300 mg oral tablet, fasted, geometric mean (CV%)): 6.52 mL/min
Vd [1, 15]: 119 L
clearance [1, 15]: 116 mL/min
half-life ([1]; male, human, plasma, iv, 100 µg, 100 µg IV 14C-microtracer, 15-min infusion, geometric mean (CV%)): 11.8 h
AUC(0-inf) [1, 16]: 45600 ng·h/mL
AUC(0-inf) [1, 17]: 12900 ng·h/mL
AUC(0-t) [1, 16]: 45300 ng·h/mL
AUC(0-t) [1, 17]: 12400 ng·h/mL
Cmax ([1]; male, human, plasma, po, 300 mg, Cmax, single 300 mg oral 14C-solution, fasted, geometric mean (CV%)): 3820 ng/mL
Cmax ([1]; male, human, plasma, po, 300 mg, Cmax, single 300 mg oral tablet, fasted, geometric mean (CV%)): 800 ng/mL
bioavailability ([1]; male, human, plasma, po, 300 mg, F (absolute oral bioavailability), single 300 mg oral 14C-solution, fasted, geometric mean (CV%)): 98.9%
bioavailability ([1]; male, human, plasma, po, 300 mg, F (absolute oral bioavailability), single 300 mg oral tablet, fasted, geometric mean (CV%)): 29.9%
Vd/F [1, 16]: 101 L
Vd/F [1, 17]: 514 L
bioavailability ([1]; male, human, plasma, po, 300 mg, absolute bioavailability, single 300 mg oral solution, fasted): 98.9%
tmax ([1]; male, human, plasma, po, 300 mg, single 300 mg oral 14C-solution, fasted): 1.58 h
tmax ([1]; male, human, plasma, po, 300 mg, single 300 mg oral tablet, fasted): 3.5 h
half-life [1, 16]: 10.6 h
half-life [1, 17]: 15.3 h
CL/F ([1]; single 300 mg oral 14C-solution, fasted, geometric mean (CV%)): 110 (21.3) mL/min
absolute bioavailability ([1]; single 300 mg oral solution, fasted): ~ 100%
CL/F ([1]; single 300 mg oral tablet, fasted, geometric mean (CV%)): 388 (36.2) mL/min
mean AUC0–inf, oral solution higher than tablet formulation ([1]; single 300 mg, fasted): 3.5 fold
mean Cmax, oral solution higher than tablet formulation ([1]; single 300 mg, fasted): 4.8 fold
absolute bioavailability based on AUC0–inf ([1]; single 300-mg oral tablet, fasted state, IV microtracer as reference): ~ 30%
mean whole blood:plasma ratio of total 14C-radioactivity ([1]; single oral solution dose): 0.7
exposure vs patients with normal organ function ([5]; patients with mild hepatic impairment): not higher
exposure vs patients with normal organ function ([5]; patients with mild or moderate renal impairment): at most only slightly higher
solubility in fed vs fasted state simulated intestinal fluid [6]: improved solubility
RLIN, linearity factor (ratio of multiple-dose AUC0–12 to single-dose AUC) [2]: 1.1
trough concentrations reached steady-state levels after [2]: 1 days
tmax [2, 10]: 5.97 (2.50–7.95) h
tmax [2, 11]: 3.98 (2.00–5.98) h
half-life ([2]; male, human, plasma, oral, 600 mg): 13 h
AUC(0-inf) [2, 12]: 26200 ng·h/mL
half-life [2, 12]: 11.6 h
tmax ([2]; male, human, plasma, po, 600 mg, median time to peak concentration, oral tablet, single dosing of 600 mg): 4 to 6 h
RAAUC, accumulation ratio based on AUC0–12 [2]: 2.1
RACmax, accumulation ratio based on Cmax [2]: 1.9
mean peak plasma concentration ([2]; single oral dose 600 mg with food, healthy male subjects): 1.77 µg/mL
time to steady state ([2]; twice-daily dosing): approximately 2 days
overall survival hazard ratio vs placebo ([7]; 95% confidence interval 0.53–0.88, p = 0.003): 0.69
metastasis-free survival ([7]; p < 0.001 vs placebo): 40.4 months
mean free (unbound) fraction (plasma proteins [8]): ~ 8% and 8%
absolute bioavailability of tablet given with food [9]: 60–75%

CC(=O)c1cc(C(=O)N[C@@H](C)Cn2ccc(-c3ccc(C#N)c(Cl)c3)n2)[nH]n1 [Keto-darolutamide, keto-darolutamide]
mean free (unbound) fraction in plasma (plasma proteins [3]): 0.12%
plasma exposure (AUC0–48) vs healthy subjects ([4]; patients with renal or hepatic impairment, increase less pronounced than for darolutamide): increased
metabolite:parent total concentration ratio based on AUC0–inf ([1]; IV microtracer dose): 1.50
metabolite:parent total concentration ratio based on AUC0–inf ([1]; oral solution dose): 2.06
metabolite:parent total concentration ratio based on AUC0–inf ([1]; oral tablet dose): 1.67 and 1.7
RLIN, linearity factor (ratio of multiple-dose AUC0–12 to single-dose AUC) [2]: 1.2
trough concentrations reached steady-state levels after [2]: 1 days
tmax [2, 10]: 4.00 (2.50–6.02) h
tmax [2, 11]: 3.00 (1.48–5.97) h
plasma exposure of keto-darolutamide vs darolutamide ([2]; after single and multiple dosing of darolutamide): approximately twofold higher
RAAUC, accumulation ratio based on AUC0–12 [2]: 2.2
RACmax, accumulation ratio based on Cmax [2]: 2.0
mean free (unbound) fraction (plasma proteins [8]): 0.2% and < 1%

From publication PMC8975796 (Clinical Pharmacokinetics, 2021)
